These results are taken from ChEMBL document CHEMBL3098086, “Synthesis and biological evaluation of α-triazolyl chalcones as a new type of potential antimicrobial agents and their interaction with calf thymus DNA and human serum albumin” (Eur J Med Chem, 2014).

Values after ≈ are worked out from the molar mass of the structure shown. Active and inactive are the calls of the source. No cut-off for these calls is given here.

In data set [1] the test system is DNA. The experiment in a line: Binding affinity to calf thymus DNA by UV-vis absorption spectra analysis. Type of data set: nucleic-acid assay. To be noted: Bos taurus.
Data set [2] concerns the target T1, Albumin (Homo sapiens, UniProt P02768). The experiment in a line: Binding affinity to human serum albumin at pH 7.4 at 286 K by fluorescence quenching analysis. Type of data set: ADME. The conditions noted are these: isolated protein. The procedure, abridged: (§1)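 Intrinsic HSA Trp fluorescence was quenched by compound titration at pH 7.4 and at 286, 298 or 310 K. Excitation was 295 nm, emission scanned 300–450 nm, both slits 2.5 nm, 1.0 cm quartz cells. Data were fitted by Stern–Volmer analysis to give KSV. Kq was calculated assuming an HSA fluorescence lifetime of 6.4 × 10^-9 s.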

The subject of the next data set is Micrococcus luteus. The experiment in a line: Antibacterial activity against Micrococcus luteus ATCC 4698 after 24 hrs by twofold serial dilution method. Type of data set: functional. To be noted: ATCC 4698, 24 h. The procedure, abridged:
(§2)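 Bacterial strains: S. aureus ATCC 25923, B. subtilis ATCC 21216, M. luteus ATCC 4698, E. coli JM109, P. aeruginosa ATCC 27853, B. proteus ATCC 13315. MICs by two-fold broth microdilution in 96-well plates per NCCLS. Chloromycin and Norfloxacin served as positive controls.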

A further data set has as its system Bacillus subtilis. The experiment in a line: Antibacterial activity against Bacillus subtilis ATCC 21216 after 24 hrs by twofold serial dilution method. Type of data set: functional. The conditions noted are these: ATCC 21216, 24 h. In short, it runs like this: as §2
Data set [3] deals with DNA. The experiment in a line: Displacement of neutral red from calf thymus DNA by UV-vis absorption spectra analysis. Type of data set: nucleic-acid assay. The conditions noted are these: Bos taurus.
Data set [4] deals with T1, Albumin. The experiment in a line: Ratio of binding affinity to human serum albumin in presence of Cu2+ to binding affinity to human serum albumin absence of Cu2+. Type of data set: ADME. The conditions noted are these: isolated protein.
In data set [5] the target is T1, Albumin. The experiment in a line: Ratio of binding affinity to human serum albumin in presence of K+ to binding affinity to human serum albumin absence of K+. Type of data set: ADME. To be noted: isolated protein.
Data set [6] concerns the target T1, Albumin. The experiment in a line: Ratio of binding affinity to human serum albumin in presence of Zn2+ to binding affinity to human serum albumin absence of Zn2+. Type of data set: ADME. To be noted: isolated protein.
Data set [7] deals with Staphylococcus aureus. The experiment in a line: Antibacterial activity against Staphylococcus aureus ATCC 25923 after 24 hrs by twofold serial dilution method. The conditions noted are these: ATCC 25923, 24 h. Type of data set: functional. In short, it runs like this:
as §2

Data set [8] concerns the target T1, Albumin. The experiment in a line: Ratio of binding affinity to human serum albumin in presence of Ca2+ to binding affinity to human serum albumin absence of Ca2+. The conditions noted are these: isolated protein. Type of data set: ADME.
Another data set has as its system Bacillus. The experiment in a line: Antibacterial activity against Bacillus proteus ATCC 13315 after 24 hrs by twofold serial dilution method. Type of data set: functional. To be noted: ATCC 13315, 24 h. In short, it runs like this:
as §2

The subject of the next data set is Candida. The experiment in a line: Antifungal activity against Candida mycoderma ATCC 96918 after 24 hrs by micro broth dilution method. Type of data set: functional. To be noted: ATCC 96918, 24 h. The procedure, abridged: (§3)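 Fungi: C. albicans ATCC 76615 and C. mycoderma ATCC 96918. MICs by two-fold broth microdilution in 96-well plates per NCCLS. Fluconazole served as positive control.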
(Dilution methods test growth across graded concentrations, often in twofold steps.)

The next data set deals with Salmonella typhi. The experiment in a line: Antibacterial activity against Bacillus typhi after 24 hrs by twofold serial dilution method. Type of data set: functional, Salmonella enterica subsp. enterica serovar Typhi. To be noted: Salmonella enterica. The procedure, abridged:
(§4)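 Two-fold broth microdilution per NCCLS recommendations. The MIC was read as the minimum inhibitory concentration. Chloromycin and Norfloxacin served as positive controls. Strains were Bacillus typhi (Gram-negative panel) and methicillin-resistant S. aureus N315.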

Data set [9] has as its target T1, Albumin. The experiment in a line: Ratio of binding affinity to human serum albumin in presence of Ni2+ to binding affinity to human serum albumin absence of Ni2+. Type of data set: ADME. The conditions noted are these: isolated protein.
A further data set relates to Pseudomonas aeruginosa. The experiment in a line: Antibacterial activity against Pseudomonas aeruginosa ATCC 27853 after 24 hrs by twofold serial dilution method. Type of data set: functional. To be noted: ATCC 27853, 24 h. In short, it runs like this: as §2
For the next data set, the system named is Candida albicans. The experiment in a line: Antifungal activity against Candida albicans ATCC 76615 after 24 hrs by micro broth dilution method. Type of data set: functional. The conditions noted are these: ATCC 76615, 24 h. The procedure, abridged: as §3
The target of data set [10] is T1, Albumin. The experiment in a line: Ratio of binding affinity to human serum albumin in presence of Mg2+ to binding affinity to human serum albumin absence of Mg2+. To be noted: isolated protein. Type of data set: ADME.
The target of data set [11] is T1, Albumin. The experiment in a line: Ratio of binding affinity to human serum albumin in presence of Pb2+ to binding affinity to human serum albumin absence of Pb2+. Type of data set: ADME. The conditions noted are these: isolated protein.
Data set [12] deals with T1, Albumin. The experiment in a line: Binding affinity to human serum albumin at pH 7.4 at 310 K by fluorescence quenching analysis. To be noted: isolated protein. Type of data set: ADME. In short, it runs like this: as §1
For data set [13], the system named is Staphylococcus aureus. The experiment in a line: Antibacterial activity against methicillin-resistant staphylococcus aureus N315 after 24 hrs by twofold serial dilution method. Type of data set: functional. To be noted: N315, 24 h. The procedure, abridged: as §4
Another data set deals with Escherichia coli. The experiment in a line: Antibacterial activity against Escherichia coli JM109 after 24 hrs by twofold serial dilution method. Type of data set: functional. To be noted: JM109, 24 h. In short, it runs like this:
as §2

The target in data set [14] is T1, Albumin. The experiment in a line: Binding affinity to human serum albumin at pH 7.4 at 298 K by fluorescence quenching analysis. Type of data set: ADME. The conditions noted are these: isolated protein. In short, it runs like this:
as §1

Data set [15] concerns the target T1, Albumin. The experiment in a line: Ratio of binding affinity to human serum albumin in presence of Fe3+ to binding affinity to human serum albumin absence of Fe3+. Type of data set: ADME. The conditions noted are these: isolated protein.

T1 sequence (P02768 whole entry): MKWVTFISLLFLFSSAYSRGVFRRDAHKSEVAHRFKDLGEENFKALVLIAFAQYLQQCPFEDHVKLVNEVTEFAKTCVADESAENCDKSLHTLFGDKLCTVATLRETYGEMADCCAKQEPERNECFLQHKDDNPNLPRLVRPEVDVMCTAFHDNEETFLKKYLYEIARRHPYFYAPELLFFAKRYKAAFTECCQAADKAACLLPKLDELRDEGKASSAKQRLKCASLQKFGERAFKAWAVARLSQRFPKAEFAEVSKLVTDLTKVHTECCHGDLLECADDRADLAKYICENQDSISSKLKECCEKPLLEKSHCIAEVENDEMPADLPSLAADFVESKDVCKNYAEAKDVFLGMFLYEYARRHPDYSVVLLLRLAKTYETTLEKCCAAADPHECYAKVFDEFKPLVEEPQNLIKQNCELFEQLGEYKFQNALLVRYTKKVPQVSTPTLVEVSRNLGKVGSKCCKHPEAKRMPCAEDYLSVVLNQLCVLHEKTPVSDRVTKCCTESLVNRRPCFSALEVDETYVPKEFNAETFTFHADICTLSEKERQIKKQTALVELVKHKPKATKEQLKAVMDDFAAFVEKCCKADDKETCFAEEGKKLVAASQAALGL

The MIC is the least concentration at which growth counts as inhibited. Read a low MIC as inhibition by little substance. As for `O=C(/C(=C/c1ccccc1)n1cncn1)c1ccc(F)cc1N1CCCCC1`, in the data set on DNA [1], the Activity result was “Dose-dependent effect”. This compound also gave a K in the data set with DNA [1] of 1.22 ×10⁴ L/mol. Also, the values for the KSV at Albumin [2], at Albumin [12] and at Albumin [14] were 7.59 ×10⁴ L/mol, 5.84 ×10⁴ L/mol and 6.72 ×10⁴ L/mol, respectively. For the same compound, the minimum inhibitory concentration (MIC) in the data set on Micrococcus luteus worked out at 4 µg/mL (≈ 10.6 µM); with Bacillus subtilis, 8 µg/mL (≈ 21.3 µM); with Staphylococcus aureus [7], 16 µg/mL (≈ 42.5 µM); in the data set with Bacillus, 8 µg/mL (≈ 21.3 µM); in the data set with Candida, 8 µg/mL (≈ 21.3 µM); in the data set on Salmonella typhi, 8 µg/mL (≈ 21.3 µM). Also, the MIC in the data set with Pseudomonas aeruginosa is 16 µg/mL (≈ 42.5 µM); against Candida albicans it was 16 µg/mL (≈ 42.5 µM); in the data set on Staphylococcus aureus [13], 4 µg/mL (≈ 10.6 µM); in the data set on Escherichia coli, 16 µg/mL (≈ 42.5 µM). Moreover, in the data set on DNA [3], the result was Active. Besides, the Ratio is 0.959 on Albumin [4]; 1.324 on Albumin [5]; 0.918 at Albumin [6]; 0.887 at Albumin [8]; 0.835 on Albumin [9]; 1.068 on Albumin [10]. Moreover, the Ratio worked out at 0.819 on Albumin [11] and 1.151 at Albumin [15].
